Converted amounts (≈) assume the structure as drawn. “And” between values parts separate entries of the source, which are not always exact repeats. Identical values can stand only once. Like-named read-outs stand apart in the source and are kept apart here.

Data set [1] deals with BRCA wild-type recurrent high-grade serous ovarian cancer. The following applies: phase 2, 8 of 28 women, intention-to-treat population; cited from earlier work.
A short description of data set [2]: Phase 1 study: noncompartmental plasma pharmacokinetics. In kind it is in vivo, human. The conditions noted are these: for C av,72 (average plasma concentration over 72 h): geometric mean (CV%). The method in brief:
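The test compound was given as a 1-h IV infusion at 80 or 105 mg/m2 every 14 days. Plasma levels were measured by validated LC/MS/MS and analysed noncompartmentally. C av,72 is the mean plasma concentration over 72 h after infusion. Accumulation ratio is cycle 2 day 1 AUC(0-24) divided by cycle 1 day 1 AUC(0-24). Values are geometric means.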

Data set [3] relates to advanced solid tumors. The conditions noted are these: cited from earlier work.
The test system of data set [4] is Calu-6 xenograft. The following applies: cited from earlier work.
The subject of data set [5] is advanced solid tumors. Kind of data set: Phase 1 study: antitumor activity by RECIST version 1.1. In kind it is in vivo, human. The essentials:
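Adults with advanced solid tumors received the test compound at 80 or 105 mg/m2 by IV infusion on day 1 of each 14-day cycle. Tumors were measured by CT or MRI and scored with RECIST 1.1. Best overall response was the best response recorded from the start of treatment until disease progression. Patients counted if they had baseline and post-baseline tumor measurements.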

On to `COc1cccc(OCCCN)c1-c1cc(Nc2cnc(C#N)cn2)n[nH]1` [Prexasertib], for which the Partial responses in data set [1] was 29%. For the same compound, the “C av,72 (average plasma concentration over 72 h)” value in data set [2] (80 mg/m^2 1-h IV infusion, Cycle 1, day 1, N 6) was 23.1 (22) ng/mL; in data set [2] (80 mg/m^2 1-h IV infusion, Cycle 2, day 1, N 4), 24.8 (16) ng/mL; in data set [2] (105 mg/m^2 1-h IV infusion, Cycle 1, day 1, N 6), 30.0 (13) ng/mL; in data set [2] (105 mg/m^2 1-h IV infusion, Cycle 2, day 1, N 3) it was 31.5 (22) ng/mL. The “Intercycle accumulation between cycle 1 and cycle 2” value in data set [2] (both treatment groups) is listed as “no intercycle accumulation”. For the same compound, the “Best overall response of stable disease” value was 33% in data set [3] (US phase 1, 15 of 45 patients); 8 of 11 in data set [5] (patients with baseline and post-baseline tumor measurements, both doses). Further, the Partial response in data set [3] (US phase 1, 45 patients, Two patients (SCC of the anus, SCC of the head and neck)) was 4%. In addition, in data set [3] (US phase 1, administered once every 14 days), the Recommended prexasertib dose is 105 mg/m^2. Besides, the “Patients with tumor shrinkage” value in data set [3] (phase 1 trial in non-Japanese patients) is given as 10 of 34. The “IC50 derived from the single-agent Calu-6 xenograft model” value in data set [4] (plasma concentration) is 0.0141 µg/mL (≈ 0.0386 µM). In data set [4] (predicted from Calu-6 xenograft PK/pharmacodynamic model, monotherapy), the “Median AUC(0-72) predicted to achieve the maximal tumor response” value is 1896 ng·h/mL. Besides, in data set [5] (80 mg/m^2, two patients with BOR of stable disease), the “Maximum tumor shrinkage from baseline, individual patients with esophageal SCC” value is 20% and 13%. Besides, the BOR progressive disease in data set [5] (80 mg/m^2 group, 2 of 6 patients) is 33.3%; in data set [5] (105 mg/m^2 group, 1 of 5 evaluable patients), 20.0%. In addition, the BOR stable disease was found to be 66.7% in data set [5] (80 mg/m^2 group, 4 of 6 patients) and 80.0% in data set [5] (105 mg/m^2 group, 4 of 5 evaluable patients). The “Complete response or partial response” value in data set [5] (all patients) is listed as “No patients in the study had a complete response or partial response”.
